Assay results: ChEMBL document CHEMBL3272112, “Cycloalkanones. 8. Hypocholesterolemic activity of long-chain ketones related to pentadecanone” (J Med Chem, 1976)

How the values were obtained:
Rattus norvegicus [1] = experiment: Hypocholesterolemic activity in Sprague-Dawley rat assessed as serum cholesterol level at 10 mg/kg/day, po administered via intubation measured on day 4 by Liebermann-Burchard method relative to control; assay type: functional
How it was run: (§1)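 Male Sprague-Dawley rats given compound homogenized in 1% CMC once daily at 11:00 a.m. by oral intubation needle (0.2 cc), doses calculated on weekly body weights; tail-vein blood drawn 24 h after last dose; nonhemolyzed serum (30 μ) assayed by modified Liebermann-Burchard method; N = 8; % of control, mean ± SD; Student's t test.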

Rattus norvegicus [2] = experiment: Hypocholesterolemic activity in Sprague-Dawley rat assessed as serum cholesterol level at 10 mg/kg/day, po administered via intubation measured on day 10 by Liebermann-Burchard method relative to control; assay type: functional; how it was run: as §1
Rattus norvegicus [3] = experiment: Hypocholesterolemic activity in Sprague-Dawley rat assessed as serum cholesterol level at 10 mg/kg/day, po administered via intubation measured on day 16 by Liebermann-Burchard method relative to control; assay type: functional; how it was run: as §1
Rattus norvegicus [4] = experiment: Toxicity in Sprague-Dawley rat assessed as increase in body weight at 10 mg/kg/day measured on day 10 (reference value: 160 +/- 13%); assay type: organism-based; details: in vivo
Rattus norvegicus [5] = experiment: Toxicity in Sprague-Dawley rat assessed as increase in body weight at 10 mg/kg/day measured on day 16 (reference value: 195 +/- 16%); assay type: organism-based; details: in vivo
Rattus norvegicus [6] = experiment: Uterotrophic activity in ovariectomized weaned Sprague-Dawley rat assessed as uterine weight at 10 mg/kg/day measured after 3 days (reference value: 100 +/- 15%); assay type: ADME, organism-based, Uterus; details: in vivo, 72 h
How it was run: (§2)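 Weaned rats were ovariectomized and left untreated for 3 days. They were then dosed for 3 days with 17-ethinylestradiol 10 µg/kg/day or test compound 10 mg/kg/day, with 1% CMC as the vehicle control. Rats were then killed and the uterus removed, trimmed and weighed. Results are % of control uterine weight, mean ± SD; N = 7; Student's t test.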

Rattus norvegicus [7] = experiment: Uterotrophic activity in ovariectomized weaned Sprague-Dawley rat assessed as uterine weight at 10 ug/kg/day measured after 3 days (reference value: 100 +/- 15%); assay type: ADME, organism-based, Uterus; details: in vivo, 0.01 mg/kg, 72 h; how it was run: as §2

With `CCCCCCCCCCCCCCCCC(C)=O` as the compound, how does the Activity (Rattus norvegicus [1]) read?
Its Activity is 79%.

What about the Activity (Rattus norvegicus [2]) of the same compound?
Its Activity is 86%.

And the Activity (Rattus norvegicus [3])?
The Activity was 73%.

What about the Activity (Rattus norvegicus [4]) of the same compound?
Its Activity is 175%.

What about the Activity (Rattus norvegicus [5]) of the same compound?
Its Activity is 242%.

For `CCCCCCCCCCCCCC(C)=O`, which Activity (Rattus norvegicus [1]) is on record?
Its Activity is 114%.

And the Activity (Rattus norvegicus [2])?
Its Activity is 113%.

And the Activity (Rattus norvegicus [3])?
Its Activity is 98%.

And the Activity (Rattus norvegicus [4])?
The Activity was 156%.

And the Activity (Rattus norvegicus [5])?
Its Activity is 233%.

Which results are given for `CCCCCCCCCC(=O)CCCCCC`?
Activity (Rattus norvegicus [1]): 89%; Activity (Rattus norvegicus [2]): 89%; Activity (Rattus norvegicus [3]): 77%; Activity (Rattus norvegicus [4]): 169%; Activity (Rattus norvegicus [5]): 207%

Which Activity (Rattus norvegicus [1]) does the source give for `CCOC(=O)C(C)(C)Oc1ccc(Cl)cc1` [CLOFIBRATE] here?
Its Activity is 100%.

What about the Activity (Rattus norvegicus [2]) of the same compound?
Its Activity is 98%.

What about the Activity (Rattus norvegicus [3]) of the same compound?
Its Activity is 106%.

Which results are given for `CCCCCCCCCCCCC(=O)CCC`?
Activity (Rattus norvegicus [1]): 65%; Activity (Rattus norvegicus [2]): 89%; Activity (Rattus norvegicus [3]): 103%; Activity (Rattus norvegicus [4]): 175%; Activity (Rattus norvegicus [5]): 213%

`CCCCCCCCC(=O)CCCCCCC` was tested. Which Activity (Rattus norvegicus [1]) did it give?
The Activity was 102%.

And the Activity (Rattus norvegicus [2])?
Its Activity is 97%.

What about the Activity (Rattus norvegicus [3]) of the same compound?
Its Activity is 72%.

What about the Activity (Rattus norvegicus [4]) of the same compound?
The Activity was 167%.

What about the Activity (Rattus norvegicus [5]) of the same compound?
Its Activity is 209%.

What does the source list for `CCCCCCCCCCCCCCCC(C)=O`?
Activity (Rattus norvegicus [1]): 83%; Activity (Rattus norvegicus [2]): 75%; Activity (Rattus norvegicus [3]): 74%; Activity (Rattus norvegicus [4]): 165%; Activity (Rattus norvegicus [5]): 229%; Activity (Rattus norvegicus [6]): 76%

Which Activity (Rattus norvegicus [7]) does the source give for `C#C[C@]1(O)CC[C@H]2[C@@H]3CCc4cc(O)ccc4[C@H]3CC[C@@]21C` [ETHINYL ESTRADIOL] here?
The Activity was 372%.

`CCCCCCCCCCCC(=O)CCCC` was tested. Which Activity (Rattus norvegicus [1]) did it give?
Its Activity is 63%.

And the Activity (Rattus norvegicus [2])?
Its Activity is 89%.

What about the Activity (Rattus norvegicus [3]) of the same compound?
The Activity was 94%.

What about the Activity (Rattus norvegicus [4]) of the same compound?
The Activity was 165%.

And the Activity (Rattus norvegicus [5])?
Its Activity is 206%.

Which Activity (Rattus norvegicus [1]) does the source give for `CCCCCCCCCCC(=O)CCCCC` here?
Its Activity is 70%.

And the Activity (Rattus norvegicus [2])?
Its Activity is 92%.

What about the Activity (Rattus norvegicus [3]) of the same compound?
Its Activity is 100%.

And the Activity (Rattus norvegicus [4])?
Its Activity is 168%.

And the Activity (Rattus norvegicus [5])?
The Activity was 209%.

`CCCCCCCCCCCCCC(=O)CC` was tested. Which Activity (Rattus norvegicus [1]) did it give?
The Activity was 64%.

What about the Activity (Rattus norvegicus [2]) of the same compound?
Its Activity is 83%.

What about the Activity (Rattus norvegicus [3]) of the same compound?
Its Activity is 92%.

What about the Activity (Rattus norvegicus [4]) of the same compound?
Its Activity is 167%.

And the Activity (Rattus norvegicus [5])?
Its Activity is 212%.
